{"data": "Results collected from several papers"}
{"SMILES": "O=C(Nc1ccc2cccnc2c1)c1ccc(COC(Cn2ccnc2)c2ccc(Cl)cc2Cl)cc1 (centres unmarked)", "organism": "Pichia kudriavzevii", "test": "microbial growth, broth dilution", "quantity": "MIC80", "value": "8 µg/mL"}
{"SMILES": "CC1=C(Cn2cncn2)C(=O)c2ccccc2C1=O", "organism": "Schistosoma mansoni", "test": "parasite growth", "conditions": "72 h, larva", "quantity": "IC50", "value": "0.9 µM"}
{"SMILES": "C#CCON=C1C=CC(=C(C#N)c2ccccc2)C=C1", "organism": "Pichia kudriavzevii", "test": "microbial killing, broth dilution", "system": "ATCC14243", "conditions": "48 h", "quantity": "MFC", "value": "64 µg/mL"}
{"SMILES": "CC(C)c1ccc(/C=C2\\N=C(SCC(=O)O)N(c3ccccc3)C2=O)cc1", "organism": "Fusarium solani", "test": "microbial growth, broth dilution", "quantity": "MIC", "value": "12 µg/mL"}
{"SMILES": "C=CC(=O)ON=C1C=CC(=C(C#N)c2ccccc2)C=C1", "organism": "Pichia kudriavzevii", "test": "microbial growth, broth dilution", "system": "ATCC14243", "conditions": "48 h", "quantity": "MIC", "value": "16 µg/mL"}
{"SMILES": "CCn1c(=O)c(-c2cc[nH]n2)cc2c(C)nc(N)nc21", "organism": "Enterovirus A", "test": "viral replication, inhibitor, qPCR", "system": "RD, EV71", "quantity": "IC50", "value": "0.158 µM"}
{"SMILES": "C#CCOC(=O)ON=C1C=CC(=C(C#N)c2ccccc2)C=C1", "organism": "Pichia kudriavzevii", "test": "microbial growth, broth dilution", "system": "ATCC14243", "conditions": "48 h", "quantity": "MIC", "value": "16 µg/mL"}
{"SMILES": "O=C(Nc1ccc(Br)cc1)c1ccc(COC(Cn2ccnc2)c2ccc(Cl)cc2Cl)cc1 (centres unmarked)", "organism": "Pichia kudriavzevii", "test": "microbial growth, broth dilution", "quantity": "MIC80", "value": "0.06 µg/mL"}
{"SMILES": "CC1=C(Cc2cn(CCN3CCC(F)(F)CC3)nn2)C(=O)c2ccccc2C1=O", "organism": "Schistosoma mansoni", "test": "parasite growth", "conditions": "72 h, larva", "quantity": "IC50", "value": "1.6 µM"}
{"SMILES": "CC(=O)ON=C1C=CC(=C(C#N)c2ccccc2)C=C1", "organism": "Pichia kudriavzevii", "test": "microbial growth, broth dilution", "system": "ATCC14243", "conditions": "48 h", "quantity": "MIC", "value": "16 µg/mL"}
{"SMILES": "Clc1ccc(COC(Cn2ccnc2)c2ccc(Cl)cc2Cl)c(Cl)c1 (centres unmarked)", "organism": "Pichia kudriavzevii", "test": "microbial growth, broth dilution", "quantity": "MIC80", "value": "0.5 µg/mL"}
{"SMILES": "CC1=C(Cn2cc([Si](C)(C)C)nn2)C(=O)c2ccccc2C1=O", "organism": "Schistosoma mansoni", "test": "parasite growth", "conditions": "72 h, larva", "quantity": "IC50", "value": "1.57 µM"}
{"SMILES": "O=C(Nc1cccc(Br)c1)c1ccc(COC(Cn2ccnc2)c2ccc(Cl)cc2Cl)cc1 (centres unmarked)", "organism": "Pichia kudriavzevii", "test": "microbial growth, broth dilution", "quantity": "MIC80", "value": "0.06 µg/mL"}
{"SMILES": "CC1=C(Cc2cn(CCN3CCNCC3)nn2)C(=O)c2ccccc2C1=O", "organism": "Schistosoma mansoni", "test": "parasite growth", "conditions": "72 h, larva", "quantity": "IC50", "value": "1.67 µM"}
{"SMILES": "Cc1nnc(-c2ccc3ccn(CC(=O)Nc4ccccc4Cl)c3c2)o1", "organism": "Plasmodium knowlesi", "test": "parasite growth, SYBR Green", "conditions": "30 h, blood stage", "quantity": "EC50", "value": "0.431 µM"}
{"SMILES": "O=C(Nc1ccc2ccccc2c1)c1ccc(COC(Cn2ccnc2)c2ccc(Cl)cc2Cl)cc1 (centres unmarked)", "organism": "Pichia kudriavzevii", "test": "microbial growth, broth dilution", "quantity": "MIC80", "value": "32 µg/mL"}
{"SMILES": "N#CC(=C1C=CC(=NOC(=O)OCc2ccccc2)C=C1)c1ccccc1", "organism": "Pichia kudriavzevii", "test": "microbial killing, broth dilution", "system": "ATCC14243", "conditions": "48 h", "quantity": "MFC", "value": "256 µg/mL"}
{"SMILES": "CC1=C(Cn2cc(CN3CCNCC3)nn2)C(=O)c2ccccc2C1=O", "organism": "Schistosoma mansoni", "test": "parasite growth", "conditions": "72 h, larva", "quantity": "IC50", "value": "0.93 µM"}
{"SMILES": "Cc1ccc(NC(=O)c2ccc(COC(Cn3ccnc3)c3ccc(Cl)cc3Cl)cc2)cc1 (centres unmarked)", "organism": "Pichia kudriavzevii", "test": "microbial growth, broth dilution", "quantity": "MIC80", "value": "0.125 µg/mL"}
{"SMILES": "CC1=C(Cn2cc(CN3CCN(C(=O)OC(C)(C)C)CC3)nn2)C(=O)c2ccccc2C1=O", "organism": "Schistosoma mansoni", "test": "parasite growth", "conditions": "72 h, larva", "quantity": "IC50", "value": "1.5 µM"}
{"SMILES": "O=C(Nc1ccc(F)cc1F)c1ccc(COC(Cn2ccnc2)c2ccc(Cl)cc2Cl)cc1 (centres unmarked)", "organism": "Pichia kudriavzevii", "test": "microbial growth, broth dilution", "quantity": "MIC80", "value": "0.03 µg/mL"}
{"SMILES": "CC(=O)N1CCN(c2ccc(OCC3COC(Cn4ccnc4)(c4ccc(Cl)cc4Cl)O3)cc2)CC1 (centres unmarked)", "organism": "Pichia kudriavzevii", "test": "microbial growth, broth dilution", "system": "ATCC14243", "conditions": "48 h", "quantity": "MIC", "value": "8 µg/mL"}
{"SMILES": "CC1=C(Cn2ccnn2)C(=O)c2ccccc2C1=O", "organism": "Schistosoma mansoni", "test": "parasite growth", "conditions": "72 h, larva", "quantity": "IC50", "value": "1.05 µM"}
